Values joined by “and” are separate entries in the source; they are usually repeats but may differ in a detail not shown here. Equal values may be shown once.
Columns and labels:
[1] = target: T1, CXCR2 (Homo sapiens, UniProt P25025); experiment: CXCR2 antagonistic activity assay; assay type: cell-based
T1 sequence (P25025 1-360): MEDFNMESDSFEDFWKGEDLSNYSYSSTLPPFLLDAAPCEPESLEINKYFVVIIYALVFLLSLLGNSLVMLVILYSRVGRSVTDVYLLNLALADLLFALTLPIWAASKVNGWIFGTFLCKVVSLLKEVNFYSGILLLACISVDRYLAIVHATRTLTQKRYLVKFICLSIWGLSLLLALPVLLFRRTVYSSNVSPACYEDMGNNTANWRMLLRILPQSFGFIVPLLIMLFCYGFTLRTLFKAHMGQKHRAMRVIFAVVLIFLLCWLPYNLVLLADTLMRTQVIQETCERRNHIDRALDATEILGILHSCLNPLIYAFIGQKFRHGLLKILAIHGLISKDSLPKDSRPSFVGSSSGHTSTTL
Outline: (§1)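 HEK293 cells stably co-expressing Gα16 with either CXCR1 or CXCR2 were seeded and grown for 24 h. They were loaded with 2 μmol L−1 Fluo-4 AM in HBSS (pH 7.4, with BSA and 250 μmol L−1 sulfinpyrazone) for 45 min at 37 °C, and excess dye was removed. Test compound was added for 10 min at room temperature before IL-8 injection. Calcium signal was read at ex 485/em 525 nm. IC50 came from nonlinear regression of log concentration–response curves; each experiment was run ≥3 times.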

[2] = target: T2, CXCR1 (Homo sapiens, UniProt P25024); experiment: CXCR1 antagonistic activity assay; assay type: cell-based
T2 sequence (P25024 1-350): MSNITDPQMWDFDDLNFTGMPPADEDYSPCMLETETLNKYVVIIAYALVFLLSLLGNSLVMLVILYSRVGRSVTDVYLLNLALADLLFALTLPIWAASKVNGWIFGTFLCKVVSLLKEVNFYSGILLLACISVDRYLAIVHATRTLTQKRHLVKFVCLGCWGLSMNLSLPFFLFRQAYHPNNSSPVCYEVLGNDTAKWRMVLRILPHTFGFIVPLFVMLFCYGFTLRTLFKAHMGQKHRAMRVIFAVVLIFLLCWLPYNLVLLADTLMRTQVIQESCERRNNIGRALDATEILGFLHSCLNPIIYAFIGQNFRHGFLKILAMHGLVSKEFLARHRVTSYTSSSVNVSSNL
Outline: as §1

[3] = system: CFPAC1 cells; experiment: Cell migration assay; assay type: cell-based; details: 10 μM, 24 h, 3 visual fields, control group 1221 ± 57 cells
[4] = Liver microsome stability assay, human; assay type: in vitro ADME; details: @45 min, 37 °C, NADPH
Outline: (§2)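 Rat or human liver microsomes (1 mg mL−1) were mixed with NADPH (from a 50 mM stock) and pre-warmed for 5 min at 37 °C. Reactions were started with test article from a 100 μg mL−1 stock and kept at 37 °C. Samples at 0, 15 and 45 min were quenched in methanol containing 1 μg mL−1 internal standard, then centrifuged and analysed by LC/MS. Disappearance was derived from the analyte/internal standard peak-area ratio.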

[5] = system: CFPAC1 cells; experiment: Anti-proliferation assay; assay type: cell-based; details: 6.25, 12.5, 25, 50 and 100 μM; 72 h; MTT
Outline: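 CFPAC1 pancreatic cancer cells were seeded at 4000 cells per well and left to adhere for 24 h. They were then exposed for 72 h to medium alone or to test compound at 6.25, 12.5, 25, 50 or 100 μM. Viability was read by MTT. Growth inhibition (%) = [1 − (A/B)] × 100, where A is treated and B is untreated absorbance.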

[6] = SGF stability assay; assay type: in vitro ADME; details: @45 min, 37 °C, pH about 1.2
Outline: (§3)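 Two media were used. SIF: pancreatin 0.68 g per 100 mL of 50 mM potassium phosphate, pH 7.4. SGF: pepsin 3.2 g per 1000 mL of water with 2.0 g NaCl and 7.0 mL concentrated HCl, pH about 1.2. Test article was added from a 100 μg mL−1 stock and incubated at 37 °C with gentle agitation. Samples at 0, 15 and 45 min were quenched in methanol with 1 μg mL−1 internal standard and analysed by LC/MS. Percent remaining relative to 0 min used the peak-area ratio.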

[7] = SIF stability assay; assay type: in vitro ADME; details: @45 min, 37 °C, pH 7.4
Outline: as §3

[8] = system: CFPAC1 cells; experiment: Wound healing assay; assay type: cell-based; details: Homo sapiens, CFPAC-1, 48 h, read-out: migration inhibitory rate
Outline: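 CFPAC1 cells were seeded at 5 × 10^5 per well in 6-well plates and grown to 90% confluence. The monolayer was scratched with a sterile pipette tip and rinsed three times with PBS. Cells were then exposed to 1‰ DMSO or 10 μM test compound. Wounds were photographed at 0, 24 and 48 h. Inhibition (%) = [1 − (0 h area − 24 h or 48 h area)/0 h area] × 100.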

[9] = Plasma stability assay, rat plasma; assay type: in vitro ADME; details: @45 min, 37 °C
Outline: (§4)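 Rat or human plasma was spiked with test article from a 100 μg mL−1 stock and incubated at 37 °C with gentle agitation. Aliquots taken at 0, 15 and 45 min were quenched in methanol containing 1 μg mL−1 internal standard, then centrifuged and analysed by LC/MS. Percent remaining relative to 0 min was based on the analyte/internal standard peak-area ratio.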

[10] = Plasma stability assay, human plasma; assay type: in vitro ADME; details: @45 min, 37 °C
Outline: as §4

[11] = Oral pharmacokinetic study in rats; assay type: in vivo; details: SD, rat, plasma, 10 mg/kg
Outline: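 SD rats received test compound at 10 mg kg−1 by oral gavage in 2% DMSO + 98% (0.5% MC). Venous blood was sampled at 0, 0.25, 0.5, 1, 2, 4, 6, 8 and 24 h. Plasma was separated by centrifugation, stored at −20 °C and assayed by LC/MS. Cmax, Tmax, t1/2 and AUC were then calculated.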

[12] = Liver microsome stability assay, rat; assay type: in vitro ADME; details: @45 min, 37 °C, NADPH
Outline: as §2

| Compound | IC50 [1] [µM] | Ratio = CXCR1 IC50/CXCR2 IC50 (selectivity for CXCR2 over CXCR1) [1] | IC50 [2] [µM] | also measured |
| --- | --- | --- | --- | --- |
| Cc1ccc(Nc2c(NC3C[C@@H]4CC[C@H]3C4)c(=O)c2=O)c(O)c1 (stereo partly drawn) [2a, 3-(((1S,4R)-Bicyclo[2.2.1]heptan-2-yl)amino)-4-((2-hydroxy-4-methylphenyl)amino)cyclobut-3-ene-1,2-dione] | 3.8 | 22.7 | 86.1 |  |
| N#Cc1ccc(Nc2c(NC3C[C@@H]4CC[C@H]3C4)c(=O)c2=O)c(O)c1 (stereo partly drawn) [2b, 4-((2-(((1S,4R)-Bicyclo[2.2.1]heptan-2-yl)amino)-3,4-dioxocyclobut-1-en-1-yl)amino)-3-hydroxybenzonitrile] | 0.45 | 94.9 | 42.7 |  |
| CC(C)S(=O)(=O)c1c(Cl)ccc(Nc2c(NC3C[C@@H]4CC[C@H]3C4)c(=O)c2=O)c1O (stereo partly drawn) [2c, 3-(((1S,4R)-Bicyclo[2.2.1]heptan-2-yl)amino)-4-((4-chloro-2-hydroxy-3-(isopropylsulfonyl)phenyl)amino)cyclobut-3-ene-1,2-dione] | 0.12 | 103.3 | 12.4 |  |
| CC(C)[S+]([O-])c1c(Cl)ccc(Nc2c(NC3C[C@@H]4CC[C@H]3C4)c(=O)c2=O)c1O (stereo partly drawn) [2d, 3-(((1S,4R)-Bicyclo[2.2.1]heptan-2-yl)amino)-4-((4-chloro-2-hydroxy-3-(isopropylsulfinyl)phenyl)amino)cyclobut-3-ene-1,2-dione] | 0.092 | 70.7 | 6.5 |  |
| O=C(c1cccc(Nc2c(NC3C[C@@H]4CC[C@H]3C4)c(=O)c2=O)c1O)N1CCCC1 (stereo partly drawn) [2e, 3-(((1S,4R)-Bicyclo[2.2.1]heptan-2-yl)amino)-4-((2-hydroxy-3-(pyrrolidine-1-carbonyl)phenyl)amino)cyclobut-3-ene-1,2-dione] |  | 60.4 |  | number of cells traversed into the lower chamber of the Transwell [3]: 727 ± 50 cells; Remaining percentage, liver microsome stability, human [4]: 27% and 27.4 ± 4.3%; inhibitory effect on the CFPAC1 cell line (survival rate) [5]: no inhibitory effect; Remaining percentage, SGF [6]: >99%; Remaining percentage, SIF [7]: 92.2 ± 2.0%; inhibition at 10 µM [8]: 20.2%; Remaining percentage, plasma stability, rat [9]: >99%; Remaining percentage, plasma stability, human [10]: >99%; AUC(0-inf) [11]: 8940 ± 3460 ng·h/mL; AUC(0-t) [11]: 8820 ± 3560 ng·h/mL; Cmax [11]: 2860 ± 94 ng/mL; MRT [11]: 3.43 ± 0.73 h; Tmax [11]: 0.33 ± 0.14 h; half-life [11]: 2.58 ± 0.74 h; k el [11]: 7.92e-05 s⁻¹; Remaining percentage, liver microsome stability, rat [12]: 84% and 84.2 ± 3.4% |
| O=C(c1cccc(Nc2c(NC3C[C@@H]4CC[C@H]3C4)c(=O)c2=O)c1O)N1CCCCC1 (stereo partly drawn) [2f, 3-(((1S,4R)-Bicyclo[2.2.1]heptan-2-yl)amino)-4-((2-hydroxy-3-(piperidine-1-carbonyl)phenyl)amino)cyclobut-3-ene-1,2-dione] | 0.59 | 17.5 | 10.3 |  |
| CC(C)(C)OC(=O)N1CCN(C(=O)c2cccc(Nc3c(NC4C[C@@H]5CC[C@H]4C5)c(=O)c3=O)c2O)CC1 (stereo partly drawn) [2g, Tert-butyl 4-(3-((2-(((1S,4R)-bicyclo[2.2.1]heptan-2-yl)amino)-3,4-dioxocyclobut-1-en-1-yl)amino)-2-hydroxybenzoyl)piperazine-1-carboxylate] | 0.42 | 13.3 | 5.6 |  |
| Cl.O=C(c1cccc(Nc2c(NC3C[C@@H]4CC[C@H]3C4)c(=O)c2=O)c1O)N1CCNCC1 (stereo partly drawn) [2h, 3-(((1S,4R)-Bicyclo[2.2.1]heptan-2-yl)amino)-4-((2-hydroxy-3-(piperazine-1-carbonyl)phenyl)amino)cyclobut-3-ene-1,2-dione hydrochloride] | 0.53 | >188.7 | > 100 |  |

Second part, led by results:

| IC50 [1] [µM] | Ratio = CXCR1 IC50/CXCR2 IC50 (selectivity for CXCR2 over CXCR1) [1] | IC50 [2] [µM] | Compound | also measured |
| --- | --- | --- | --- | --- |
| 0.062 | 113 | 7 | CN(C)C(=O)c1cccc(Nc2c(NC3C[C@@H]4CC[C@H]3C4)c(=O)c2=O)c1O (stereo partly drawn) [1a, 3-((2-(((1S,4R)-Bicyclo[2.2.1]heptan-2-yl)amino)-3,4-dioxocyclobut-1-en-1-yl)amino)-2-hydroxy-N,N-dimethylbenzamide] |  |
| > 100 |  | > 100 | CN(C)C(=O)c1cccc(Nc2c(NC3C[C@H]4CC[C@@H](C3)N4C(=O)OC(C)(C)C)c(=O)c2=O)c1O (stereo partly drawn) [1b, Tert-butyl (1R,5S)-3-((2-((3-(dimethylcarbamoyl)-2-hydroxyphenyl)amino)-3,4-dioxocyclobut-1-en-1-yl)amino)-8-azabicyclo[3.2.1]octane-8-carboxylate] |  |
| 5.5 | 6.5 | 35.6 | CN(C)C(=O)c1cccc(Nc2c(NC3C[C@H]4CC[C@]3(C)C4(C)C)c(=O)c2=O)c1O (stereo partly drawn) [1c, 3-((3,4-Dioxo-2-(((1R,4R)-1,7,7-trimethylbicyclo[2.2.1]heptan-2-yl)amino)cyclobut-1-en-1-yl)amino)-2-hydroxy-N,N-dimethylbenzamide] |  |
| 1 | 6.7 | 6.7 | CN(C)C(=O)c1cccc(Nc2c(NC3C[C@H]4C[C@@H]3C3CCC[C@@H]34)c(=O)c2=O)c1O (stereo partly drawn) [1d, 2-Hydroxy-N,N-dimethyl-3-((2-(((4R,7R,7aR)-octahydro-1H-4,7-methanoinden-5-yl)amino)-3,4-dioxocyclobut-1-en-1-yl)amino)benzamide] |  |
| 2.6 | 11.8 | 30.8 | CN(C)C(=O)c1cccc(Nc2c(NCC3C[C@H]4C=C[C@@H]3C4)c(=O)c2=O)c1O (stereo partly drawn) [1e, 3-((2-((((1S,4S)-Bicyclo[2.2.1]hept-5-en-2-yl)methyl)amino)-3,4-dioxocyclobut-1-en-1-yl)amino)-2-hydroxy-N,N-dimethylbenzamide] |  |
| 23.6 | 2.1 | 48.8 | CN(C)C(=O)c1cccc(Nc2c(NCC3C[C@H]4CC[C@@H]3C4)c(=O)c2=O)c1O (stereo partly drawn) [1f, 3-((2-((((1R,4S)-Bicyclo[2.2.1]heptan-2-yl)methyl)amino)-3,4-dioxocyclobut-1-en-1-yl)amino)-2-hydroxy-N,N-dimethylbenzamide] |  |

Source: PMC9078949 (RSC Advances, 2018)
